Results published in ChEMBL document CHEMBL1152768, “4-Benzyloxy-gamma-sultone derivatives: discovery of a novel family of non-nucleoside inhibitors of human cytomegalovirus and varicella zoster virus” (J Med Chem, 2009).
Activity calls are given as the source filed them. The calls are words filed in the database; no cut-off is given here.

Tests used:
[1] = tested on: Human betaherpesvirus 5; assay: Antiviral activity against HCMV Davis infected in human HEL cells assessed inhibition of virus-induced cytopathicity after 7 days postinfection; assay type: functional, organism-based; conditions: Human betaherpesvirus 5, Davis, 168 h
In short: (§1)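 HEL fibroblasts were infected at 100 PFU. After 2 h, residual virus was removed and medium with test compound was added at several concentrations, in duplicate. Cells were incubated 7 days at 37 °C, fixed with ethanol and stained with Giemsa.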

[2] = tested on: Human betaherpesvirus 5; assay: Antiviral activity against HCMV AD169 infected in human HEL cells assessed inhibition of virus-induced cytopathicity after 7 days postinfection; assay type: functional, organism-based; conditions: Human betaherpesvirus 5, AD169, HEL, 168 h; in short: as §1
[3] = tested on: Human alphaherpesvirus 3; assay: Antiviral activity against thymidine kinase expressing Varicella zoster virus Oka infected in human HEL cells assessed reduction in viral plaque formation; assay type: functional, organism-based; conditions: Human alphaherpesvirus 3, Oka
In short: (§2)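 Confluent HEL cell monolayers were inoculated with VZV at 20 PFU per well. Residual virus was removed after 2 h, and compound was added at varying concentrations, in duplicate.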

[4] = tested on: Human alphaherpesvirus 3; assay: Antiviral activity against thymidine kinase deficient Varicella zoster virus 07/1 infected in human HEL cells assessed reduction in viral plaque formation; assay type: functional, organism-based; conditions: Human alphaherpesvirus 3, HEL; in short: as §2
[5] = Cytotoxicity against human HEL cells assessed as morphological alteration after 3 days; assay type: cell-based
In short: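 HEL cultures were examined under the microscope. MCC was recorded as the compound concentration causing a microscopically detectable alteration of normal cell morphology.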

[6] = Cytotoxicity against human HEL cells assessed as reduction of growth after 3 days; assay type: cell-based
In short: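 HEL cells were seeded at 5 × 10³ cells/well and grown 24 h before compound was added at different concentrations. After 3 days at 37 °C, cells were counted with a Coulter counter. CC50, the concentration halving growth relative to untreated controls, was read from plots of cell number (% of control) against concentration.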

[7] = Therapeutic index, ratio of CC50 for human HEL cells to EC50 for Human cytomegalovirus; assay type: cell-based; conditions: read-out: Ratio CC50/EC50
In short: (§3)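 Index calculated as CC50 (HEL cell growth, 3 days, Coulter count) divided by EC50 from the HEL-cell antiviral assays: HCMV cytopathicity at 7 days for line 18, VZV plaque reduction at 5 days for line 19.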

[8] = Therapeutic index, ratio of CC50 for human HEL cells to EC50 for Varicella zoster virus; assay type: cell-based; conditions: read-out: Ratio CC50/EC50; in short: as §3
[9] = tested on: Human alphaherpesvirus 3; assay: Antiviral activity against Varicella zoster virus YS infected in human HEL cells assessed reduction in viral plaque formation; assay type: functional, organism-based; conditions: Human alphaherpesvirus 3, YS
[10] = tested on: Mammalian orthoreovirus 3; assay: Antiviral activity against Reovirus 3 infected in african green monkey Vero cells; assay type: functional, organism-based
[11] = tested on: Sindbis virus; assay: Antiviral activity against Sindbis virus infected in african green monkey Vero cells; assay type: functional, organism-based
[12] = tested on: Coxsackievirus B4; assay: Antiviral activity against Coxsackievirus B4 infected in african green monkey Vero cells; assay type: functional, organism-based
[13] = tested on: Vesicular stomatitis virus; assay: Antiviral activity against VSV infected in human HeLa cells; assay type: functional, organism-based
[14] = tested on: Human alphaherpesvirus 1; assay: Antiviral activity against HSV1 KOS infected in human HEL cells; assay type: functional, organism-based
[15] = tested on: Coxsackievirus B4; assay: Antiviral activity against Coxsackievirus B4 infected in human HeLa cells; assay type: functional, organism-based
[16] = tested on: Respiratory syncytial virus; assay: Antiviral activity against RSV infected in human HeLa cells; assay type: functional, organism-based
[17] = tested on: Human alphaherpesvirus 1; assay: Antiviral activity against acyclovir-resistant […]-deficient HSV1 infected in human HEL cells; assay type: functional, organism-based
[18] = tested on: Human alphaherpesvirus 2; assay: Antiviral activity against HSV2 infected in human HEL cells; assay type: functional, organism-based
[19] = tested on: Vaccinia virus; assay: Antiviral activity against Vaccinia virus infected in human HEL cells; assay type: functional, organism-based; conditions: Orthopoxvirus vaccinia
[20] = tested on: Vesicular stomatitis virus; assay: Antiviral activity against VSV infected in human HEL cells; assay type: functional, organism-based
[21] = tested on: Punta Toro virus; assay: Antiviral activity against Punta Toro virus infected in african green monkey Vero cells; assay type: functional, organism-based
[22] = tested on: Human betaherpesvirus 5; assay: Antiviral activity against ganciclovir-resistant HCMV AD169 clone 4 infected in HEL cells assessed as inhibition of virus-induced cytopathicity; assay type: functional, organism-based; conditions: Human betaherpesvirus 5, AD169, HEL
[23] = tested on: Human betaherpesvirus 5; assay: Antiviral activity against foscarnet-resistant HCMV AD169 clone C infected in HEL cells assessed as inhibition of virus-induced cytopathicity; assay type: functional, organism-based; conditions: Human betaherpesvirus 5, AD169, HEL
[24] = tested on: Human betaherpesvirus 5; assay: Antiviral activity against cidofovir HCMV AD169 clone 5 infected in human HEL cells assessed as inhibition of virus-induced cytopathicity; assay type: functional, organism-based; conditions: Human betaherpesvirus 5, AD169, HEL
[25] = tested on: Human betaherpesvirus 5; assay: Antiviral activity against PMEDAP-resistant HCMV AD169 clone 4 infected in HEL cells assessed as inhibition of virus-induced cytopathicity; assay type: functional, organism-based; conditions: Human betaherpesvirus 5, AD169, HEL
[26] = tested on: Human betaherpesvirus 5; assay: Antiviral activity against HPMPA-resistant HCMV AD169 clone 2 mutant infected in HEL cells assessed as inhibition of virus-induced cytopathicity; assay type: functional, organism-based; conditions: Human betaherpesvirus 5, AD169, HEL
[27] = tested on: Human betaherpesvirus 5; assay: Antiviral activity against acyclovir-resistant HCMV AD169 clone 1 infected in HEL cells assessed as inhibition of virus-induced cytopathicity; assay type: functional, organism-based; conditions: Human betaherpesvirus 5, AD169, HEL
[28] = tested on: Human betaherpesvirus 5; assay: Antiviral activity against wild type HCMV AD169 infected in HEL cells assessed as inhibition of virus-induced cytopathicity; assay type: functional, organism-based; conditions: Human betaherpesvirus 5, AD169, HEL
In short: (§4)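 HEL fibroblast cultures infected at 100 PFU input. After 2 h, residual virus was removed and compound-containing medium was added at varying concentrations, in duplicate. Cells were incubated 7 days at 37 °C, ethanol-fixed and Giemsa-stained, and cytopathicity was scored microscopically.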

[29] = tested on: Human betaherpesvirus 5; assay: Antiviral activity against wild type HCMV Davis infected in HEL cells assessed as inhibition of virus-induced cytopathicity; assay type: functional, organism-based; conditions: Human betaherpesvirus 5, Davis; in short: as §4
[30] = tested on: Human respirovirus 3; assay: Antiviral activity against Parainfluenza virus 3 infected in african green monkey Vero cells; assay type: functional, organism-based
[31] = tested on: Human alphaherpesvirus 3; assay: Antiviral activity against Varicella zoster virus YSR infected in human HEL cells assessed reduction in viral plaque formation; assay type: functional, organism-based; conditions: Human alphaherpesvirus 3, YSR

O=S1(=O)C=C(OCc2ccccc2)C(Cc2ccccc2)(Cc2ccccc2)O1
EC50 [1]: > 50 µM | EC50 [2]: 50 µM | EC50 [3]: > 5 µM | EC50 [4]: 5 µM | MCC at 72 h [5]: 200 µM | CC50 at 72 h [6]: 200 µM | selectivity ratio [7]: ≤ 4 | selectivity ratio [8]: ≤ 4

CCC1(Cc2ccccc2)OS(=O)(=O)C=C1OCc1ccccc1Cl (racemic)
EC50 [1]: > 4 µM | EC50 [2]: > 4 µM | EC50 [3]: 8.7 µM | EC50 [4]: 10 µM | MCC at 72 h [5]: ≥ 20 µM | CC50 at 72 h [6]: 38 µM | EC50 [9]: > 5 µM

CCC1(Cc2ccccc2)OS(=O)(=O)C=C1OCCc1ccccc1 (racemic)
Activity [10]: inactive | Activity [11]: inactive | Activity [12]: inactive | Activity [13]: inactive | Activity [14]: inactive | Activity [15]: inactive | Activity [16]: inactive | Activity [17]: inactive | Activity [18]: inactive | Activity [19]: inactive | Activity [20]: inactive | EC50 [1]: 9.3 µM | EC50 [2]: 6.9 µM | EC50 [3]: 5.7 µM | EC50 [4]: 7.5 µM | MCC at 72 h [5]: ≥ 20 µM | CC50 at 72 h [6]: 48 µM | Activity [21]: inactive

CCC1(Cc2ccccc2)OS(=O)(=O)C=C1OCc1ccc(Cl)cc1 (racemic)
EC50 [22]: 11 µM | Activity [10]: inactive | Activity [11]: inactive | Activity [12]: inactive | Activity [13]: inactive | Activity [14]: inactive | Activity [15]: inactive | Activity [16]: inactive | Activity [17]: inactive | Activity [18]: inactive | Activity [19]: inactive | Activity [20]: inactive | EC50 [1]: 9.7 µM | EC50 [2]: 10.4 µM | EC50 [3]: 7.6 µM | EC50 [4]: 5.7 µM | MCC at 72 h [5]: ≥ 50 µM | CC50 at 72 h [6]: > 200 µM | EC50 [9]: 10 µM | EC50 [23]: 9.6 µM | EC50 [24]: 11 µM | EC50 [25]: 12 µM | EC50 [26]: 9.9 µM | EC50 [27]: 1.1 µM | EC50 [28]: 11 µM | EC50 [29]: 11 µM | Activity [21]: inactive

CCC1(Cc2ccccc2)OS(=O)(=O)C=C1OCc1ccccc1 (racemic)
Activity [30]: inactive | Activity [10]: inactive | Activity [11]: inactive | Activity [12]: inactive | Activity [13]: inactive | Activity [14]: inactive | Activity [15]: inactive | Activity [16]: inactive | Activity [17]: inactive | Activity [18]: inactive | Activity [19]: inactive | Activity [20]: inactive | EC50 [1]: 9.3 µM | EC50 [2]: 13 µM | EC50 [3]: 6.4 µM | EC50 [4]: 5.6 µM | MCC at 72 h [5]: ≥ 50 µM | CC50 at 72 h [6]: 200 µM | EC50 [9]: 3.6 µM | selectivity ratio [7]: ≥ 5 | selectivity ratio [8]: ≥ 5 | Activity [21]: inactive

CCC1(Cc2ccccc2)OS(=O)(=O)C=C1OCc1ccc(F)cc1 (racemic)
EC50 [1]: 7 µM | EC50 [2]: 15 µM | EC50 [3]: 8.6 µM | EC50 [4]: 8.6 µM | MCC at 72 h [5]: ≥ 50 µM | CC50 at 72 h [6]: > 50 µM | EC50 [9]: 10.4 µM | EC50 [31]: 9.3 µM

CCC1(Cc2ccccc2)OS(=O)(=O)C=C1OCc1ccc(OC)cc1 (racemic)
Activity [10]: inactive | Activity [11]: inactive | Activity [12]: inactive | Activity [13]: inactive | Activity [14]: inactive | Activity [15]: inactive | Activity [16]: inactive | Activity [17]: inactive | Activity [18]: inactive | Activity [19]: inactive | Activity [20]: inactive | EC50 [1]: 142 µM | EC50 [2]: 200 µM | EC50 [3]: 120 µM | EC50 [4]: 106 µM | MCC at 72 h [5]: ≥ 200 µM | CC50 at 72 h [6]: > 200 µM | Activity [21]: inactive
